Data published in ChEMBL document CHEMBL1135880, “Synthesis and X-ray studies of chiral allosteric modifiers of hemoglobin” (J Med Chem, 2002).

Key:
[1] = target: T1, Hemoglobin HbA (Homo sapiens) (UniProt P69905+P68871); assay: Ability to right-shift the oxygen equilibrium curves (OECs) quantified by ability to increase in P50 at which Hb was 50% saturated with oxygen in the […] of the effector.; format: functional
[2] = target: T1, Hemoglobin HbA (Homo sapiens); assay: Ability to right-shift the oxygen equilibrium curves (OECs) quantified by ability to increase in P50 at which Hb was 50% saturated with oxygen in the presence of the effector at the concentration of 5 mM.; format: functional
Summary of the method: (§1)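 Human whole blood; DMSO stock 200 mM, final 5 mM effector, DMSO-only control. Duplicate samples equilibrated ~10 min at 37 °C in tonometers against gas mixtures of 2.95%, 5.85% and 8.75% O2 with 5.8% CO2, balance N2. pO2 and sO2 read on blood gas analyzer and co-oximeter. P50 and n50 from nonlinear regression; ΔP50 = P50 effector − P50 control.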

[3] = target: T1, Hemoglobin HbA (Homo sapiens); assay: Oxygen pressure in mmHg at which Hb is 50% saturated with oxygen at 50-60 uM heme concentration and in the presence of 0.5 mM effector.; format: functional
[4] = target: T1, Hemoglobin HbA (Homo sapiens); assay: The difference in the partial pressure of oxygen at 50% saturated Hb; format: functional; summary of the method: as §1
[5] = target: T1, Hemoglobin HbA (Homo sapiens); assay: Ability to right-shift the oxygen equilibrium curves (OECs) quantified by ability to increase in P50 in whole blood analyses.; format: functional, tissue-based; summary of the method: as §1
[6] = target: T1, Hemoglobin HbA (Homo sapiens); assay: Ratio of […] (P50 control value with no effector present 5.0 mmHg, in case of DMSO is 4.7 mmHg ); format: functional
[7] = target: T1, Hemoglobin HbA (Homo sapiens); assay: The Hill coefficient at 50% saturation (n50) between 40 and 60% oxygen saturation (n50 control value with no effector present, 2.7).; format: protein-complex assay
[8] = target: T1, Hemoglobin HbA (Homo sapiens); assay: The Hill coefficient at 50% saturation (n50) in the presence of effector.; format: protein-complex assay; summary of the method: as §1
[9] = target: T1, Hemoglobin HbA (Homo sapiens); assay: Ability to right-shift the oxygen equilibrium curves (OECs) quantified by ability to increase in P50 at which Hb was 50% saturated with oxygen in the […] of the effector at the concentration of 5 mM.; format: functional; summary of the method: as §1

T1 sequence (P68871 2-147 partner limits assumed): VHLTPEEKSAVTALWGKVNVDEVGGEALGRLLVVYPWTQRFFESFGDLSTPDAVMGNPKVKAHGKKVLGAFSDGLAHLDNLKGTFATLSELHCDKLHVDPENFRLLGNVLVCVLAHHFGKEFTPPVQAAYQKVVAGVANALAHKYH
T1 sequence (P69905 2-142 limits assumed): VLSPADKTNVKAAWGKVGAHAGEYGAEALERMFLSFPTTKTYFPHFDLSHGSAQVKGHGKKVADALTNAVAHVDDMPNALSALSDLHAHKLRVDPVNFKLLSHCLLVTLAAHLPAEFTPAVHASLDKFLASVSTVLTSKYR

Row | Compound | P50e [1] | P50e [2] | P50e [3] | Delta P50 [4] | P50c [5] | P50e / P50c [6] | Hill coefficient (n50) [7] | n50e [8] | P50e [9]
1 | CSCC[C@H](NC(=O)C1(Oc2ccc(CC(=O)Nc3cc(C)cc(C)c3)cc2)CCCC1)C(=O)O | 50.7 mmHg | 56.8 mmHg | 18.1 mmHg | 26.6 | 27.1 mmHg | 3.6 | 2.6 | 2.3 | –
2 | Cc1cc(C)cc(NC(=O)Cc2ccc(OC3(C(=O)N4CCC[C@H]4C(=O)O)CCCC3)cc2)c1 | 41.1 mmHg | 42.5 mmHg | 13.5 mmHg | 17 | 24.8 mmHg | 2.7 | 2.7 | 2.3 | –
3 | Cc1cc(C)cc(NC(=O)Cc2ccc(OC3(C(=O)N[C@H](CCCCNC(=O)OCc4ccccc4)C(=O)O)CCCC3)cc2)c1 | 27.6 mmHg | 28.2 mmHg | 22.4 mmHg | 0.4 | 27.5 mmHg | 4.5 | 2.5 | 2.5 | –
4 | Cc1cc(C)cc(NC(=O)Cc2ccc(OC3(C(=O)NCC(=O)O)CCCC3)cc2)c1 | 50 mmHg | 52.6 mmHg | 12 mmHg | 25.1 | 26.2 mmHg | 2.4 | 2.6 | 2.1 | –
5 | Cc1cc(C)cc(NC(=O)Cc2ccc(OC(C)(C)C(=O)O)cc2)c1 | 80 mmHg | 82.6 mmHg | – | 51.5 | 29.8 mmHg | 4.7 | 2.3 | 1.5 | –
6 | Cc1cc(C)cc(NC(=O)Cc2ccc(OC3(C(=O)N[C@H](CSCc4ccccc4)C(=O)O)CCCC3)cc2)c1 | 30.6 mmHg | 33.3 mmHg | 43 mmHg | 7.2 | 24.8 mmHg | 8.6 | 2.1 | 2.3 | –
7 | Cc1cc(C)cc(NC(=O)Cc2ccc(OC3(C(=O)N[C@H](CCCCN)C(=O)O)CCCC3)cc2)c1 | 26.7 mmHg | 28.6 mmHg | 8.1 mmHg | -0.6 | 28.3 mmHg | 1.6 | 2.4 | 2.7 | –
8 | Cc1cc(C)cc(NC(=O)Cc2ccc(OC3(C(=O)N[C@@H](C(=O)O)C(C)O)CCCC3)cc2)c1 (some centres not stated) | 39.7 mmHg | 41.1 mmHg | 14.3 mmHg | 12.9 | 27.5 mmHg | 2.9 | 2.6 | 2.2 | –
9 | Cc1cc(C)cc(NC(=O)Cc2ccc(OC3(C(=O)N[C@H](CC(=O)O)C(=O)O)CCCC3)cc2)c1 | 50.2 mmHg | 55.3 mmHg | 16.1 mmHg | 26.6 | 26.2 mmHg | 3.2 | 2.6 | 1.9 | –
10 | Cc1cc(C)cc(NC(=O)Cc2ccc(OC3(C(=O)N[C@@H](Cc4ccc5[nH]ccc5c4)C(=O)O)CCCC3)cc2)c1 | 47.2 mmHg | 48.8 mmHg | 37 mmHg | 20.2 | 27.9 mmHg | 7.4 | 2.3 | 2 | –
11 | Cc1cc(C)cc(NC(=O)Cc2ccc(OC3(C(=O)N[C@@H](C)C(=O)O)CCCC3)cc2)c1 | 42.8 mmHg | 46.2 mmHg | 10.5 mmHg | 17.6 | 26.8 mmHg | 2.1 | 2.7 | 2.1 | –
12 | CC[C@@H](C)[C@@H](NC(=O)C1(Oc2ccc(CC(=O)Nc3cc(C)cc(C)c3)cc2)CCCC1)C(=O)O | 38.9 mmHg | 40.6 mmHg | 12.3 mmHg | 13.2 | 26.5 mmHg | 2.5 | 2.6 | 2.3 | –
13 | Cc1cc(C)cc(NC(=O)Cc2ccc(OC3(C(=O)N[C@H](Cc4ccc5[nH]ccc5c4)C(=O)O)CCCC3)cc2)c1 | – | 49.9 mmHg | 37.1 mmHg | 20 | 28.7 mmHg | 7.4 | 2.1 | 2.1 | 47.5 mmHg
14 | Cc1cc(C)cc(NC(=O)Cc2ccc(OC3(C(=O)N[C@@H](CCCCN)C(=O)O)CCCC3)cc2)c1 | 27.2 mmHg | 29 mmHg | 5.8 mmHg | -0.2 | 28.3 mmHg | 1.2 | 2.3 | 2.7 | –
15 | Cc1cc(C)cc(NC(=O)Cc2ccc(OC3(C(=O)O)CCCC3)cc2)c1 | 67.7 mmHg | 74.7 mmHg | – | 42.3 | 28.9 mmHg | 5.1 | 2.4 | 1.7 | –
16 | Cc1cc(C)cc(NC(=O)Cc2ccc(OC3(C(=O)N[C@@H](CCCCNC(=O)OCc4ccccc4)C(=O)O)CCCC3)cc2)c1 | 39.5 mmHg | 45 mmHg | 29.5 mmHg | 14 | 28.3 mmHg | 5.9 | 2.4 | 2.1 | –
17 | Cc1cc(C)cc(NC(=O)Cc2ccc(OC3(C(=O)N[C@H](C)C(=O)O)CCCC3)cc2)c1 | 50.3 mmHg | 52.1 mmHg | 13.8 mmHg | 21.9 | 29.4 mmHg | 2.8 | 2.6 | 1.7 | –
18 | CSCC[C@@H](NC(=O)C1(Oc2ccc(CC(=O)Nc3cc(C)cc(C)c3)cc2)CCCC1)C(=O)O | 44.8 mmHg | 45.5 mmHg | 9.5 mmHg | 20.6 | 24.5 mmHg | 1.9 | 2.8 | 2.1 | –
19 | Cc1cc(C)cc(NC(=O)Cc2ccc(OC3(C(=O)N[C@H](Cc4ccccc4)C(=O)O)CCCC3)cc2)c1 | 48.1 mmHg | 49.8 mmHg | 8.2 mmHg | 20.3 | 28.7 mmHg | 1.7 | 2.6 | 1.9 | –
20 | Cc1cc(C)cc(NC(=O)Cc2ccc(OC3(C(=O)N[C@H](CO)C(=O)O)CCCC3)cc2)c1 | 31.1 mmHg | 34 mmHg | 11.2 mmHg | 5.4 | 27.1 mmHg | 2.3 | 2.6 | 2.1 | –
21 | Cc1cc(C)cc(NC(=O)Cc2ccc(OC3(C(=O)N[C@H](CC(C)C)C(=O)O)CCCC3)cc2)c1 | 41.9 mmHg | 42.6 mmHg | 9.4 mmHg | 15.2 | 27.1 mmHg | 1.9 | 2.6 | 2.3 | –
22 | Cc1cc(C)cc(NC(=O)Cc2ccc(OC3(C(=O)N[C@@H](CO)C(=O)O)CCCC3)cc2)c1 | 38.7 mmHg | 44.7 mmHg | 17.1 mmHg | 15.5 | 26.2 mmHg | 3.4 | 2.6 | 2.3 | –
23 | Cc1cc(C)cc(NC(=O)Cc2ccc(OC3(C(=O)N[C@@H](CC(C)C)C(=O)O)CCCC3)cc2)c1 | 70.6 mmHg | 71.3 mmHg | 21.3 mmHg | 41.5 | 29.4 mmHg | 4.3 | 2.7 | 1.8 | –
24 | Cc1cc(C)cc(NC(=O)Cc2ccc(OC3(C(=O)N[C@@H](C(=O)O)C(C)C)CCCC3)cc2)c1 | 56.6 mmHg | 57.3 mmHg | 13.9 mmHg | 30.2 | 26.7 mmHg | 2.8 | 2.6 | 1.9 | –
25 | Cc1cc(C)cc(NC(=O)Cc2ccc(OC3(C(=O)N[C@@H](Cc4ccccc4)C(=O)O)CCCC3)cc2)c1 | 64.1 mmHg | 67.5 mmHg | 12.4 mmHg | 38.4 | 27.4 mmHg | 2.6 | 2.7 | 1.8 | –
26 | Cc1cc(C)cc(NC(=O)Cc2ccc(OC3(C(=O)N[C@H](C(=O)O)C(C)C)CCCC3)cc2)c1 | 53.9 mmHg | 54.8 mmHg | 13 mmHg | 28.6 | 25.7 mmHg | 2.6 | 2.7 | 2 | –
27 | Cc1cc(C)cc(NC(=O)Cc2ccc(OC3(C(=O)N[C@H](Cc4ccc(O)cc4)C(=O)O)CCCC3)cc2)c1 | 47 mmHg | 49 mmHg | 48.6 mmHg | 20.8 | 27.2 mmHg | 9.7 | 2.3 | 2 | –
28 | Cc1cc(C)cc(NC(=O)Cc2ccc(OC3(C(=O)N[C@H](CCC(=O)O)C(=O)O)CCCC3)cc2)c1 | 50.1 mmHg | 51.4 mmHg | 16.8 mmHg | 22.5 | 28.3 mmHg | 3.4 | 2.6 | 2 | –
